The results in this text go back to PubChem BioAssay.

Activity calls are given as the source filed them.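 How the source made its calls, unless noted: active means viability loss from added drug above about 55%, and viability with drug at most 40%, in both replicates (limit read from the data, passing the limit was not always enough); inconclusive means both conditions met in only one replicate; inactive means neither replicate meets both conditions.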

Experiment [1] in a line: reducers of endogenous Her2 protein level, primary screen, SKBR3 breast tumor cells, AlphaScreen, ATP viability (AID 461;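 active means Her2 level under about 52% in both replicate screens, with viability over 70% of control, limit read from the data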;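 on Her2 level: lower value means less Her2 protein in the cells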;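 on viability: percent of carrier control wells set as 100% viability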). The settings on record: 18-24 h, measured here: SKBR3 viability, ATP luminescence, at 10 µM. (In general: In Alpha technology, singlet oxygen from a donor bead excites a nearby acceptor bead.)
For experiment [2], the target named is Receptor tyrosine-protein kinase erbB-2 (Homo sapiens) (UniProt P04626). Described as above. As to conditions: 18-24 h, at 10 µM, stronger effect = lower value.
Experiment [3] is described as follows: SK-BR-3 cell growth inhibitors, pilot screen, 24 h, human (AID 572;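 active means viability at or below 10% of carrier control in both of two separate runs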;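 further: compound exposure lasted between 18 and 24 h rather than exactly 24 h; 100% = carrier-treated control wells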). The settings on record: SK-BR-3 viability, CellTiter-Glo luminescence, at 10 µM, stronger effect = lower value.
A short description of experiment [4]: HUVEC growth inhibition – cell-based, human, primary screen (AID 575;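 active means viability at or below 30% in both replicate assays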;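 further: 100% = median of untreated cell wells with 0.1% DMSO on each plate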). The settings on record: HUVEC proliferation, CellTiter-Glo luminescence, 72 h; at 10 µM; stronger effect = lower value. Summed up: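 Test system: primary human umbilical vein endothelial cells; medium: endothelial basal medium with 2% FBS plus growth supplements; dosing: 10 µM compound only; times: 72 h treatment at 37 °C; signal: CTG luminescence; read-out: % viability relative to median vehicle-well signal on each plate; control set: vehicle and MePR control wells; plate: 384-well, collagen-coated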
(In general: In ATP-based viability assays light output follows the ATP content of the culture.)

Experiment [5] in a line: growth inhibitors of H69AR lung tumor, primary screen, human, duplicate replicates (AID 580;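 active means viability at or under a set limit in both replicates, limit being median viability minus 3 SD, cut at about 48% in these data, passing the limit was not always enough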;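 further: 100% = mean luminescence of untreated wells and 0% = no signal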). As to conditions: H69AR lung tumor cells viability, ATP luminescence, 72 h; at 10 µM; stronger effect = lower value.
Experiment [6] can be described thus: reversal of MRP1-mediated doxorubicin resistance, pilot screen, H69AR cells, doxorubicin co-treatment (AID 601). As to conditions: CellTiter-Glo, 72 h, at 10 µM; for differential viability (reversal): stronger effect = higher value.
Experiment [7] can be described thus: 384-well plate pilot, post-Golgi transport modulator project, inhibition of yeast transport mutant growth (AID 636; in the data active means inhibition above about 31%). As to conditions: absorbance 615 nm, about 18 h, stronger effect = higher value.
A short description of experiment [8]: growth suppression of yeast trafficking mutant, preliminary HTS, modulators of trafficking downstream of Golgi apparatus project, 1536-format plate, OD 615 nm (AID 637; in the data active means inhibition above about 30%). As to conditions: yeast transport mutant growth, absorbance 615 nm, 18 h; stronger effect = higher value.
Where [9] appears, read: H69AR cells + 2 uM doxorubicin, measured here: viability with 2 uM doxorubicin, stronger effect = lower value.
Setting [10] is: H69AR cells, compound alone cytotoxicity.

Receptor tyrosine-protein kinase erbB-2 (Homo sapiens), sequence (P04626 whole entry, looked up): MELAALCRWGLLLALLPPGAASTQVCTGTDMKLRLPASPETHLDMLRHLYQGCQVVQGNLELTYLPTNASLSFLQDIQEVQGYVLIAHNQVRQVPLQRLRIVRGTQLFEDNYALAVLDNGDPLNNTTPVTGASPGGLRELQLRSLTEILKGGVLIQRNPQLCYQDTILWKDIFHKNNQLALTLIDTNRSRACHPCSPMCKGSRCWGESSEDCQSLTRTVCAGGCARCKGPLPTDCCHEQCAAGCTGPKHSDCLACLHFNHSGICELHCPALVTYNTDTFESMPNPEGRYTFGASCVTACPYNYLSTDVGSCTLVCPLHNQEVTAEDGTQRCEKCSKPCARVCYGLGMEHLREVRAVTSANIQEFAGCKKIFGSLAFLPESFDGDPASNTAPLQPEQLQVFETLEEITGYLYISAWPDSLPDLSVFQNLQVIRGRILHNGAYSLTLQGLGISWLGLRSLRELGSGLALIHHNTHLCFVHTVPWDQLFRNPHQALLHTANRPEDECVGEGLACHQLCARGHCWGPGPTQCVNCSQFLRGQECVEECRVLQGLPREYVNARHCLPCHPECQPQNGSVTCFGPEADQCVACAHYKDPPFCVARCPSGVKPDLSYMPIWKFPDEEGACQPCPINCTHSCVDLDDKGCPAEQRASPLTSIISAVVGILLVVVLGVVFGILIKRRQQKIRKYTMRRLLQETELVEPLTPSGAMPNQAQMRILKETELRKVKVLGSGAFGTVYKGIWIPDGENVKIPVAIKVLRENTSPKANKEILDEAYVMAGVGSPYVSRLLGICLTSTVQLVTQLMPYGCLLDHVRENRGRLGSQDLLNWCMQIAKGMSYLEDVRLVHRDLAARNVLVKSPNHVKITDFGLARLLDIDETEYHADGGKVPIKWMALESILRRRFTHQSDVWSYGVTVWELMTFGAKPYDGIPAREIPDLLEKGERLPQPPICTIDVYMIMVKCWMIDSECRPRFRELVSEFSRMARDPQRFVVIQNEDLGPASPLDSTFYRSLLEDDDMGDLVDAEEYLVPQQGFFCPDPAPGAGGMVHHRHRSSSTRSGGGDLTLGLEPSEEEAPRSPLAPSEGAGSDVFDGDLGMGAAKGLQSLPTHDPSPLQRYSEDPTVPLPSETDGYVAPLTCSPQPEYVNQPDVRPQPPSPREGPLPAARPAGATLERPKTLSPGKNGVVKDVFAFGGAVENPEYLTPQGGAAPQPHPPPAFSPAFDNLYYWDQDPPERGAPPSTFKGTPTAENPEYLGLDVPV

As to `CCOC(=O)CNC(=O)Cn1cnc2c(nnn2-c2cccc(Cl)c2)c1=O`, the viability – broadly, a read-out of living cells in per cent, often relative to untreated cells – in experiment [1] is 82.5%; in experiment [3], 82.5% (inactive); in experiment [4], 105% (inactive); in experiment [5], 107% (inactive); in experiment [6] (setting [9]) it was 108%; in experiment [6] (setting [10]), 107%. The Her2 level in experiment [2] was 109% (inactive). Further, the differential viability (reversal) in experiment [6] (H69AR cells + 2 uM doxorubicin) is -1.7% (inactive). For the same molecule, the inhibition (usually the drop in the measured response relative to a control, in per cent) in experiment [7] is -0.53% (inactive); in experiment [8], -6.83% (inactive).

As for `CC(C)COC(=O)C(C#N)c1nc2ccccc2nc1N1CCN(Cc2ccccc2)CC1` (stereo not given), the viability in experiment [1] is 76%; in experiment [3] it was 76% (inactive); in experiment [4] it was 64.7% (inactive); in experiment [5], 74.7% (inactive); in experiment [6] (setting [9]), 80.6%; in experiment [6] (setting [10]), 74.7%. The Her2 level in experiment [2] was 85.5% (inactive). Further, the differential viability (reversal) in experiment [6] (H69AR cells + 2 uM doxorubicin) was -5.91% (inactive). Further, the inhibition in experiment [7] is -4.53% (inactive); in experiment [8], 14.3% (inactive).

For `O=C1CCC(c2ccccc2)N1C(=O)c1cccnc1` (stereo not given), the viability in experiment [1] was 129%; in experiment [3], 129% (inactive); in experiment [4], 105% (inactive); in experiment [5], 98.8% (inactive); in experiment [6] (setting [9]), 90.2%; in experiment [6] (setting [10]) it was 98.8%. In addition, in experiment [2], the Her2 level is 95.5% (inactive). For the same molecule, the differential viability (reversal) in experiment [6] (H69AR cells + 2 uM doxorubicin) was 8.63% (inactive). Also, the inhibition in experiment [7] is -6.58% (inactive); in experiment [8], -4.29% (inactive).

As for `CCC(C)(C)NC(=O)CN(C(=O)c1snc(C(N)=O)c1N)c1ccc2c(c1)OCO2`, the viability in experiment [1] was 104%; in experiment [3], 104% (inactive); in experiment [4], 110% (inactive); in experiment [5] it was 110% (inactive); in experiment [6] (setting [9]), 102%; in experiment [6] (setting [10]) it was 110%. Also, the Her2 level in experiment [2] is 94% (inactive). The differential viability (reversal) in experiment [6] (H69AR cells + 2 uM doxorubicin) was 7.68% (inactive). The results for the inhibition in experiment [7] and in experiment [8] were -4.93% (inactive) and -1.27% (inactive), respectively.

For `O=C1NC(=O)C2(CCC(C(=O)O)C2)N1` (stereo not given), the viability in experiment [1] is 93.5%; in experiment [3], 93.5% (inactive); in experiment [4], 96.4% (inactive); in experiment [5] it was 94.2% (inactive); in experiment [6] (setting [9]), 94.5%; in experiment [6] (setting [10]) it was 94.2%. Moreover, the Her2 level in experiment [2] was 84% (inactive). In addition, the differential viability (reversal) in experiment [6] (H69AR cells + 2 uM doxorubicin) was -0.33% (inactive). The results for the inhibition in experiment [7] and in experiment [8] were -5.73% (inactive) and 2.46% (inactive), respectively.

In the case of `CCOc1ccc(NC(=O)CN2CCN(CC(=O)c3ccc(OCC)cc3)CC2)cc1`, the viability in experiment [1] is 95%; in experiment [3] it was 95% (inactive); in experiment [4] it was 77.8% (inactive); in experiment [5] it was 89.3% (inactive); in experiment [6] (setting [9]), 88.1%; in experiment [6] (setting [10]), 89.3%. Also, the Her2 level in experiment [2] is 89% (inactive). Besides, the differential viability (reversal) in experiment [6] (H69AR cells + 2 uM doxorubicin) was 1.23% (inactive). The inhibition in experiment [7] was -4.87% (inactive); in experiment [8], -2.83% (inactive).

As for `COCCNC(=O)CCCCCN1C(=O)CCC1=O`, the viability in experiment [1] was 108%; in experiment [3] it was 108% (inactive); in experiment [4], 105% (inactive); in experiment [5], 94.8% (inactive); in experiment [6] (setting [9]) it was 84.4%; in experiment [6] (setting [10]) it was 94.8%. Also, the Her2 level in experiment [2] is 79.5% (inactive). Further, the differential viability (reversal) in experiment [6] (H69AR cells + 2 uM doxorubicin) is 10.4% (inactive). The inhibition is -8.65% (inactive) in experiment [7] and 4.76% (inactive) in experiment [8].

In the case of `CCOc1ccc(/C=N/n2cnnc2)cc1`, the viability was 101% in experiment [1]; 101% (inactive) in experiment [3]; 78.8% (inactive) in experiment [4]; 96.7% (inactive) in experiment [5]; 88.9% in experiment [6] (setting [9]); 96.7% in experiment [6] (setting [10]). Moreover, in experiment [2], the Her2 level was 94.5% (inactive). Further, the differential viability (reversal) in experiment [6] (H69AR cells + 2 uM doxorubicin) is 7.86% (inactive). Besides, the values for the inhibition in experiment [7] and in experiment [8] were -0.52% (inactive) and -3.93% (inactive), respectively.

Take `Brc1ccc2[nH]ncc2c1`: the viability was 101% in experiment [1]; 101% (inactive) in experiment [3]; 110% (inactive) in experiment [4]; 91.6% (inactive) in experiment [5]; 91.5% in experiment [6] (setting [9]); 91.6% in experiment [6] (setting [10]). The Her2 level in experiment [2] was 78% (inactive). Further, the differential viability (reversal) in experiment [6] (H69AR cells + 2 uM doxorubicin) is 0.11% (inactive). In addition, the inhibition in experiment [7] was -2.5% (inactive); in experiment [8] it was 1.43% (inactive).

Turning to `CCc1nc(N[C@@H](Cc2c[nH]c3ccccc23)C(=O)O)c2oc3ccccc3c2n1`, the viability in experiment [1] is 100%; in experiment [3], 100% (inactive); in experiment [4] it was 71.7% (inactive); in experiment [5] it was 82.1% (inactive); in experiment [6] (setting [9]), 96.7%; in experiment [6] (setting [10]), 82.1%. Moreover, the Her2 level in experiment [2] is 81% (inactive). The differential viability (reversal) in experiment [6] (H69AR cells + 2 uM doxorubicin) is -14.6% (inactive). Also, the inhibition in experiment [7] is -5.07% (inactive); in experiment [8], -3.44% (inactive).

`CN(C)c1cccc(C(=O)OCC(=O)NCc2ccco2)c1`: the viability was 102% in experiment [1]; 102% (inactive) in experiment [3]; 87% (inactive) in experiment [4]; 86.2% (inactive) in experiment [5]; 78.6% in experiment [6] (setting [9]); 86.2% in experiment [6] (setting [10]). In addition, in experiment [2], the Her2 level was 86.5% (inactive). Besides, the differential viability (reversal) in experiment [6] (H69AR cells + 2 uM doxorubicin) was 7.69% (inactive). Also, the inhibition is -4.81% (inactive) in experiment [7] and -2.22% (inactive) in experiment [8].

Take `O=C(NCC1COc2ccccc2O1)c1ccc(NC(=O)c2ccco2)cc1` (stereo not given): the viability in experiment [1] was 85.5%; in experiment [3], 85.5% (inactive); in experiment [4] it was 105% (inactive); in experiment [5], 99.1% (inactive); in experiment [6] (setting [9]), 92.4%; in experiment [6] (setting [10]), 99.1%. In addition, in experiment [2], the Her2 level was 83% (inactive). Moreover, the differential viability (reversal) in experiment [6] (H69AR cells + 2 uM doxorubicin) was 6.69% (inactive). Moreover, the inhibition was 0% (inactive) in experiment [7] and -2.33% (inactive) in experiment [8].

For the molecule `O=C(CN(Cc1ccco1)C(=O)c1cc(=O)[nH]c2ccccc12)Nc1ccccc1Br`, the viability in experiment [1] is 97%; in experiment [3] it was 97% (inactive); in experiment [4], 98.2% (inactive); in experiment [5], 83.1% (inactive); in experiment [6] (setting [9]), 74%; in experiment [6] (setting [10]), 83.1%. Further, in experiment [2], the Her2 level is 79.5% (inactive). The differential viability (reversal) in experiment [6] (H69AR cells + 2 uM doxorubicin) is 9.09% (inactive). Also, the inhibition in experiment [7] was -4.4% (inactive); in experiment [8] it was -0.33% (inactive).

Regarding `O=C(C1CCCO1)N1CCN(C(c2ccccc2)c2ccccc2)CC1` (stereo not given), the viability in experiment [1] is 98.5%; in experiment [3], 98.5% (inactive); in experiment [4], 89.1% (inactive); in experiment [5] it was 96% (inactive); in experiment [6] (setting [9]) it was 89.5%; in experiment [6] (setting [10]) it was 96%. In experiment [2], the Her2 level is 94% (inactive). For the same molecule, the differential viability (reversal) in experiment [6] (H69AR cells + 2 uM doxorubicin) is 6.47% (inactive). Moreover, the inhibition in experiment [7] is -0.91% (inactive); in experiment [8] it was 2.62% (inactive).

On to `CCn1c(=O)cc(SCC(=O)Nc2ccc3c(c2)OCO3)c2ccccc21`, for which the viability in experiment [1] is 97%; in experiment [3], 97% (inactive); in experiment [4], 64.1% (inactive); in experiment [5], 87.9% (inactive); in experiment [6] (setting [9]), 84.4%; in experiment [6] (setting [10]), 87.9%. In addition, in experiment [2], the Her2 level is 88% (inactive). Besides, the differential viability (reversal) in experiment [6] (H69AR cells + 2 uM doxorubicin) was 3.51% (inactive). The values for the inhibition in experiment [7] and in experiment [8] were -2.5% (inactive) and -10.5% (inactive), respectively.

On to `Cc1sc2nc(SCc3nc4ccccc4[nH]3)n(Cc3ccco3)c(=O)c2c1C`, for which the viability is 96.5% in experiment [1]; 96.5% (inactive) in experiment [3]; 91.7% (inactive) in experiment [4]; 84.6% (inactive) in experiment [5]; 76.6% in experiment [6] (setting [9]); 84.6% in experiment [6] (setting [10]). In experiment [2], the Her2 level is 92.5% (inactive). Besides, the differential viability (reversal) in experiment [6] (H69AR cells + 2 uM doxorubicin) was 8.02% (inactive). In addition, the inhibition in experiment [7] was -0.13% (inactive); in experiment [8], -1.8% (inactive).
